Experimental data gathered from unrelated publications.
Lines come from different studies, so protocols differ.
Tumor necrosis factor receptor superfamily member 9: Tumor necrosis factor receptor superfamily member 9 (Homo sapiens, UniProt Q07011)
Drd2: D(2) dopamine receptor (Drd2, Rattus norvegicus, UniProt P61169)
PPARA: Peroxisome proliferator-activated receptor alpha (PPARA, Homo sapiens, UniProt Q07869)
ADRA1B: Alpha-1B adrenergic receptor (ADRA1B, Homo sapiens, UniProt P35368)
CYP2D6: Cytochrome P450 2D6 (CYP2D6, Homo sapiens, UniProt P10635)
gag-pol integrase: Gag-Pol polyprotein, integrase (gag-pol, Human immunodeficiency virus 1, UniProt P12497)

Structure (SMILES)	target	test	system	conditions	endpoint	result
CCCC[C@@H]1NC(=O)[C@H](Cc2ccc(O)cc2)NC(=O)[C@@H]2CCCN2C(=O)[C@H](CC(N)=O)NC(=O)[C@H](C)NC(=O)[C@H](Cc2ccccc2)NC(=O)[C@@H]2CSCCC(=O)N3CN(CN(C3)C(=O)CCSC[C@H](NC(C)=O)C(=O)N[C@@H](CC(C)(C)C)C(=O)N3CCC[C@H]3C(=O)N[C@@H](CCC(=O)O)C(=O)N[C@H](CCCCNC(=O)CCc3cn(CCOCCOCCOCCOCCOCCC(=O)N[C@H]4CSCCC(=O)N5CN6CN(C5)C(=O)CCSC[C@H](NC(=O)[C@@H](CC(=O)O)NC(=O)[C@H](Cc5cccc7ccccc57)NC(=O)[C@@H]5CCCN5C4=O)C(=O)N[C@@H](CCSC)C(=O)N[C@@H](CCCCNC(=N)N)C(=O)N[C@@H](CC(=O)O)C(=O)N[C@@H](Cc4c[nH]c5ccccc45)C(=O)N[C@@H](CO)C(=O)N[C@@H]([C@@H](C)O)C(=O)N4CCC[C@H]4C(=O)N4C[C@H](O)C[C@H]4C(=O)N[C@@H](Cc4c[nH]c5ccccc45)C(=O)N[C@H](C(N)=O)CSCCC6=O)nn3)C(=O)N3CCC[C@H]3C(=O)N[C@@H](Cc3ccc(O)cc3)C(=O)N2)C(=O)CCSC[C@@H](C(N)=O)NC1=O	Tumor necrosis factor receptor superfamily member 9	binding, SPR			Kd	878 nM
Clc1ccc(N2CCN(Cc3c[nH]c4ncccc34)CC2)cc1	Drd2	ligand displacement, radioligand		cell membranes	Ki	656 nM
CCCC[C@@H]1NC(=O)[C@H](Cc2ccc(O)cc2)NC(=O)[C@@H]2CCCN2C(=O)[C@H](CC(=O)O)NC(=O)[C@H](C)NC(=O)[C@H](Cc2ccccc2)NC(=O)[C@@H]2CSCCC(=O)N3CN(CN(C3)C(=O)CCSC[C@@H](C(=O)N[C@@H](C)C(N)=O)NC1=O)C(=O)CCSC[C@H](NC(C)=O)C(=O)N[C@@H](CC(C)(C)C)C(=O)N1CCC[C@H]1C(=O)N[C@@H](CCC(=O)O)C(=O)N[C@H](CCCCNC(=O)CCc1cn(CCOCCOCCOCCOCCOCCC(=O)NCCCC[C@H]3NC(=O)[C@H](Cc4cccc5ccccc45)NC(=O)[C@@H]4CCCN4C(=O)CCSCCC(=O)N4CN5CN(C4)C(=O)CCSC[C@H](NC3=O)C(=O)N[C@@H](CCSC)C(=O)N[C@@H](CCCCNC(=N)N)C(=O)N[C@@H](CC(=O)O)C(=O)N[C@@H](Cc3c[nH]c4ccccc34)C(=O)N[C@@H](CO)C(=O)N[C@@H]([C@@H](C)O)C(=O)N3CCC[C@H]3C(=O)N3C[C@H](O)C[C@H]3C(=O)N[C@@H](Cc3c[nH]c4ccccc34)C(=O)N[C@H](C(N)=O)CSCCC5=O)nn1)C(=O)N1CCC[C@H]1C(=O)N[C@@H](Cc1ccc(O)cc1)C(=O)N2	Tumor necrosis factor receptor superfamily member 9	binding, SPR			Kd	3.2 nM
O=C(O)CCC(c1ccccc1)(c1ccccc1)c1ccccc1	Kinesin-like protein KIF11 (KIF11, Homo sapiens, UniProt P52732)	ATPase activity, inhibitor			IC50	> 28000 nM
O=S(=O)(O)C(F)(F)C(F)(F)C(F)(F)C(F)(F)C(F)(F)C(F)(F)C(F)(F)C(F)(F)F	PPARA	reporter gene, agonist, luciferase			EC50	24000 nM
c1ccc(-c2c[nH]c3ncnc(N4CCOCC4)c23)cc1	Serine/threonine-protein kinase 4 (STK4, Homo sapiens, UniProt Q13043)	enzyme activity, inhibitor, ADP detection			IC50	35 nM
CC(C)C[C@H](NC(=O)[C@H](CCCCN)NC(=O)[C@@H]1CCCN1C(=O)[C@@H](N)CCCNC(=N)N)C(=O)N[C@@H](CCCCN)C(=O)O	ADRA1B	cell-free assay, radioligand			Ki	2900 nM
O=C(O)C(F)(OC(F)(F)C(F)(F)C(F)(F)F)C(F)(F)F (stereo not shown)	PPARA	reporter gene, agonist, luciferase			EC50	2100 nM
Cc1cc(SCc2sc(-c3ccc(C(F)(F)F)c(F)c3)nc2C)ccc1OCC(=O)O	PPARA	reporter gene, antagonist, luciferase			IC50	37400 nM
COCCCN1CCN(c2ccccc2OC)CC1	ADRA1B	ligand displacement, radioligand			Ki	240 nM
Cc1c(C2(c3ccc(C(F)(F)F)nc3)CC2)c[nH]c1C(=O)NC(C)c1nc[nH]n1 (stereo not shown)	CYP2D6	enzyme activity, inhibitor	human, liver microsomes		IC50	17000 nM
CCCC[C@@H]1NC(=O)[C@H](Cc2ccc(O)cc2)NC(=O)[C@@H]2CCCN2C(=O)[C@H](CC(=O)O)NC(=O)[C@H](C)NC(=O)[C@H](Cc2ccccc2)NC(=O)[C@@H]2CSCCC(=O)N3CN(CN(C3)C(=O)CCSC[C@@H](C(=O)N[C@@H](C)C(N)=O)NC1=O)C(=O)CCSC[C@H](NC(C)=O)C(=O)N[C@@H](CC(C)(C)C)C(=O)N1CCC[C@H]1C(=O)N[C@@H](CCC(=O)O)C(=O)N[C@H](CCCCNC(=O)CCc1cn(CCOCCOCCOCCOCCOCCC(=O)NCCCC[C@H]3NC(=O)[C@H](Cc4cccc5ccccc45)NC(=O)[C@@H]4CCCN4C(=O)[C@@H](NC(C)=O)CSCCC(=O)N4CN5CN(C4)C(=O)CCSC[C@H](NC3=O)C(=O)N[C@@H](CCSC)C(=O)N[C@@H](CCCCNC(=N)N)C(=O)N[C@@H](CCC(=O)O)C(=O)N[C@@H](Cc3c[nH]c4ccccc34)C(=O)N[C@@H](CO)C(=O)N[C@@H]([C@@H](C)O)C(=O)N3CCC[C@H]3C(=O)N3C[C@H](O)C[C@H]3C(=O)N[C@@H](Cc3c[nH]c4ccccc34)C(=O)N[C@H](C(N)=O)CSCCC5=O)nn1)C(=O)N1CCC[C@H]1C(=O)N[C@@H](Cc1ccc(O)cc1)C(=O)N2	Tumor necrosis factor receptor superfamily member 9	binding, SPR			Kd	7.2 nM
[Cd+2]	Protein phosphatase 1A (PPM1A, Homo sapiens, UniProt P35813, D38V)	enzyme activity, inhibitor, absorbance		pH 8	Ki	470 nM
O=S(=O)(O)C(F)(F)C(F)(F)C(F)(F)C(F)(F)C(F)(F)C(F)(F)F	PPARA	reporter gene, agonist, luciferase			EC50	61000 nM
O=C(O)[C@H](Cc1ccccc1)NC(=O)C1(c2ccc(-c3ccccc3)cc2)CCN(CCC(F)(F)F)CC1	gag-pol integrase	enzyme activity, inhibitor, TR-FRET			IC50	263000 nM
CCCC[C@@H]1NC(=O)[C@H](Cc2ccc(O)cc2)NC(=O)[C@@H]2CCCN2C(=O)[C@H](CC(=O)O)NC(=O)[C@H](C)NC(=O)[C@H](Cc2ccccc2)NC(=O)[C@@H]2CSCCC(=O)N3CN(CN(C3)C(=O)CCSC[C@H](NC(C)=O)C(=O)N[C@@H](CC(C)(C)C)C(=O)N[C@@H](CCC(=O)O)C(=O)N[C@@H](CCC(=O)O)C(=O)N[C@H](CCCCNC(=O)CCc3cn(CCOCCOCCOCCOCCOCCC(=O)N[C@H]4CSCCC(=O)N5CN6CN(C5)C(=O)CCSC[C@H](NC(=O)[C@@H](CC(=O)O)NC(=O)[C@H](Cc5cccc7ccccc57)NC(=O)[C@@H]5CCCN5C4=O)C(=O)N[C@@H](CCSC)C(=O)N[C@@H](CCCCNC(=N)N)C(=O)N[C@@H](CC(=O)O)C(=O)N[C@@H](Cc4c[nH]c5ccccc45)C(=O)N[C@@H](CO)C(=O)N[C@@H]([C@@H](C)O)C(=O)N4CCC[C@H]4C(=O)N4C[C@H](O)C[C@H]4C(=O)N[C@@H](Cc4c[nH]c5ccccc45)C(=O)N[C@H](C(N)=O)CSCCC6=O)nn3)C(=O)N3CCC[C@H]3C(=O)N[C@@H](Cc3ccc(O)cc3)C(=O)N2)C(=O)CCSC[C@@H](C(N)=O)NC1=O	Tumor necrosis factor receptor superfamily member 9	binding, SPR			Kd	9.6 nM
O=C(O)[C@H](Cc1ccc2ccccc2c1)NC(=O)C1(c2ccc(-c3ccccc3)cc2)CCN(CCC(F)(F)F)CC1	gag-pol integrase	enzyme activity, inhibitor, TR-FRET			IC50	93500 nM
Cc1c(Cc2ccc(C(F)(F)F)nc2)c[nH]c1C(=O)NC(C)c1cn[nH]c1 (stereo not shown)	CYP2D6	enzyme activity, inhibitor	human, liver microsomes		IC50	750 nM
c1ccc(-c2ncc(CN3CCN(c4ncccn4)CC3)[nH]2)cc1	Drd2	ligand displacement, radioligand		cell membranes	Ki	817 nM
O=C(O)[C@H](Cc1ccccc1)NC(=O)C1(c2ccccc2)CCN(Cc2ccccc2)CC1	gag-pol integrase	enzyme activity, inhibitor, TR-FRET			IC50	194000 nM
CC(=O)N[C@@H](CC(C)C)C(=O)N[C@@H](CC(C)C)C(=O)N[C@@H](CC(C)C)C(=O)N[C@@H](CCCN=C(N)N)C(=O)N[C@H](C(=O)N[C@@H](CCCCN)C(=O)N[C@@H](CCCN=C(N)N)C(N)=O)C(C)C	Proprotein convertase subtilisin/kexin type 7 (Homo sapiens, UniProt Q16549)	enzyme activity, inhibitor			Ki	1520 nM
CC(C)C[C@H](NC(=O)[C@H](Cc1ccccc1)NC(=O)[C@H](Cc1ccc(O)cc1)NC(=O)CNC(=O)[C@H](CCCCN)NC(=O)[C@H](CO)NC(=O)[C@H](CCC(N)=O)NC(=O)CNC(=O)[C@@H](NC(=O)[C@H](CO)NC(=O)[C@@H]1CCCN1C(=O)[C@H](CO)NC(=O)[C@H](CCC(N)=O)NC(=O)[C@H](Cc1ccc(O)cc1)NC(=O)[C@H](CCC(=O)O)NC(=O)[C@H](C)NC(=O)[C@H](CCCCN)NC(=O)[C@@H](N)Cc1ccccc1)C(C)C)C(=O)N[C@@H](Cc1ccccc1)C(=O)N[C@@H](CCCNC(=N)N)C(=O)N1CCC[C@H]1C(=O)N[C@@H](CCCNC(=N)N)C(=O)N[C@@H](CC(N)=O)C(N)=O	Neuromedin-U receptor 2 (NMUR2, Homo sapiens, UniProt Q9GZQ4)	inositol phosphate, agonist			EC50	0.24 nM
